Assay results taken from ChEMBL document CHEMBL3853360, “Combined Interactions with I1-, I2-Imidazoline Binding Sites and α2-Adrenoceptors To Manage Opioid Addiction” (ACS Med Chem Lett, 2016).

Key:
[1] = Displacement of [3H]-2-BFI from I2 receptor imidazoline binding site in Sprague-Dawley rat brain membranes after 30 mins by liquid scintillation counting; format: cell membranes, Membrane
In short: (§1)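 Radioligand competition binding with pKi determined by displacement. I1 sites: [125I]-p-iodoclonidine on rat kidney membranes. I2 sites: [3H]-2-BFI on rat brain membranes. α2-ARs: [3H]-RX821002 on rat brain membranes.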

Nischarin = Nischarin (Rattus norvegicus, UniProt Q4G017); experiment: Displacement of [125I]-p-iodoclonidine from I1 receptor imidazoline binding site in Sprague-Dawley rat kidney cell membranes after 30 mins by liquid scintillation counting; in short: as §1
[2] = biological target: T1, Adrenergic receptor alpha-2 (Rattus norvegicus, UniProt P22086+P19328+P22909); experiment: Displacement of [3H]-RX 821002 from alpha2-AR in Sprague-Dawley rat brain membranes after 30 mins by liquid scintillation counting; format: cell membranes, Membrane; in short: as §1
T1 sequence (P22086 whole entry): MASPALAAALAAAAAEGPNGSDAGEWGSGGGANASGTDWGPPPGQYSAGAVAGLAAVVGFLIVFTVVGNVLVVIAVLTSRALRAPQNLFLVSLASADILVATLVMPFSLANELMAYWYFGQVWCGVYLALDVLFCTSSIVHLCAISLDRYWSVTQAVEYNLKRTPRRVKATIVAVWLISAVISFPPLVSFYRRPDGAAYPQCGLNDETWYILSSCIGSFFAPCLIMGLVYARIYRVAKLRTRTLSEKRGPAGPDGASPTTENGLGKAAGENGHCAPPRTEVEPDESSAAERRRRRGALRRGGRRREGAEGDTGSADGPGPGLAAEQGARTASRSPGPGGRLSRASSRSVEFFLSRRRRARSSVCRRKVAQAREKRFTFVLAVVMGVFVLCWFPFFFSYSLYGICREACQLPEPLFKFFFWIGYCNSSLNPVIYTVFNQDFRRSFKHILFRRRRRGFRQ
T1 sequence (P19328 whole entry): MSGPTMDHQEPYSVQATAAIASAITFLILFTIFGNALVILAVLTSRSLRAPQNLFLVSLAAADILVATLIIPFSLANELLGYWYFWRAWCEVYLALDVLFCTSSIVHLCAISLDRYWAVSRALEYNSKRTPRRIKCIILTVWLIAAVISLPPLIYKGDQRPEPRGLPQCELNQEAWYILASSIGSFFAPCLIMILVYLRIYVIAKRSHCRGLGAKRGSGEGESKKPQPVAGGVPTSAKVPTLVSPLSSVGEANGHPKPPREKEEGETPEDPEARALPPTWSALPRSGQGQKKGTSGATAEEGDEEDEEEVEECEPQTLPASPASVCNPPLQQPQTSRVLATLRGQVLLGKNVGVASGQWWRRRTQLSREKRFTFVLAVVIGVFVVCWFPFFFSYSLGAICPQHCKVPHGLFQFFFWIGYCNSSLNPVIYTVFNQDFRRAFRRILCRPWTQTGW
T1 sequence (P22909 whole entry): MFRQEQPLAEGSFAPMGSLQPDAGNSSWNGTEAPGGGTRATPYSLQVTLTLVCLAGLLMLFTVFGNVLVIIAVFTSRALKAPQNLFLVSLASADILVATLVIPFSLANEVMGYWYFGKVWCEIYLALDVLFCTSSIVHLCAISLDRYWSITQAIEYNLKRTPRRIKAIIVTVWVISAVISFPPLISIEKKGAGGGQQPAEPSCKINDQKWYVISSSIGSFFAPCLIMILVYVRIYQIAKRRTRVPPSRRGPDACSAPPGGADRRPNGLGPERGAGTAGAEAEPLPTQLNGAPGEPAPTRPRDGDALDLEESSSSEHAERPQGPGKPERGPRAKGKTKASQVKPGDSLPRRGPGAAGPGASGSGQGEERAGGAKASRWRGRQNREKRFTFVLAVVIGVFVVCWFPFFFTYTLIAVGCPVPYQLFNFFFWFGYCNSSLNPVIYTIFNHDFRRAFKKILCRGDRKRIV

Homo sapiens = species: Homo sapiens; experiment: Selectivity ratio of agonist activity at I1 receptor imidazoline binding site (unknown origin) to agonist activity at alpha2-AR (unknown origin)
[3] = biological target: T1, Adrenergic receptor alpha-2; experiment: Displacement of [3H]-clonidine from alpha2-AR in rat brain cortical membranes after 45 mins by liquid scintillation counting; format: cell membranes
[4] = Displacement of [3H]idazoxan from I2 receptor imidazoline binding site in rabbit kidney membranes after 45 mins by […]; format: cell membranes, Oryctolagus cuniculus, Membrane
[5] = biological target: T2, Alpha-2B adrenergic receptor (Homo sapiens) (UniProt P18089); experiment: Agonist activity at human alpha2b-AR expressed in CHO cells assessed as rate of acidification after 240 mins by cytosensor microphysiometric analysis relative to (-)-noradrenaline; format: cell-based
T2 sequence (whole entry): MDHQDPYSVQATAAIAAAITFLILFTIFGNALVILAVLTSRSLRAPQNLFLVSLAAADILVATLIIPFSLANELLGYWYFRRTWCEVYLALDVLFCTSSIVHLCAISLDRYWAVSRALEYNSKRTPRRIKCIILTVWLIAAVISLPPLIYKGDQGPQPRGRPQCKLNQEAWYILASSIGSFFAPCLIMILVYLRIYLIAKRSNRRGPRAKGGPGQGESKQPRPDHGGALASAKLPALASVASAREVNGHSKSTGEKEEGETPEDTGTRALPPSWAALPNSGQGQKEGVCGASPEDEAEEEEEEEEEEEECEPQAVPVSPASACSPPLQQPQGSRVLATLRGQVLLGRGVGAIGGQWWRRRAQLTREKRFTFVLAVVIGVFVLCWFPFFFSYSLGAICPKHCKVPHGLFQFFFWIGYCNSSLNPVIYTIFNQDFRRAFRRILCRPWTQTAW
In short: (§2)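 Functional assay in CHO cells stably expressing a single human α2-AR subtype (α2A, α2B or α2C), read on a Cytosensor microphysiometer. Outputs are pEC50, intrinsic activity and, for antagonism, pKb. Intrinsic activity is expressed as a fraction of the full agonist (−)-noradrenaline, set at 1. Values are mean ± SEM of 3–5 separate experiments.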

[6] = biological target: T3, Alpha-2C adrenergic receptor (Homo sapiens) (UniProt P18825); experiment: Agonist activity at human alpha2c-AR expressed in CHO cells assessed as rate of acidification after 240 mins by cytosensor microphysiometric analysis relative to (-)-noradrenaline; format: cell-based; in short: as §2
T3 sequence (whole entry): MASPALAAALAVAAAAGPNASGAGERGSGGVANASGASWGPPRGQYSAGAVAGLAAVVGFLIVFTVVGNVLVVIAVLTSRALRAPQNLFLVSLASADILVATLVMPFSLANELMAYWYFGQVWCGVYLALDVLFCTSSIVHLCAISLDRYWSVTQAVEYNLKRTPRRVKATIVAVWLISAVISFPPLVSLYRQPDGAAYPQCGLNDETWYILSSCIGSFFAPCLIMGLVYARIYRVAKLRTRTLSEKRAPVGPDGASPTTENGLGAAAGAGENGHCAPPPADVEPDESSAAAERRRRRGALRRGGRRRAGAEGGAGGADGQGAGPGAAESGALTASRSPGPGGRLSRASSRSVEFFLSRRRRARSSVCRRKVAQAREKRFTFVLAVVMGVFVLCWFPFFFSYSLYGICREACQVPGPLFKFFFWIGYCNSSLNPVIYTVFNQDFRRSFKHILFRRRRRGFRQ

[7] = biological target: T4, Alpha-2B adrenergic receptor (Homo sapiens, UniProt P18089); experiment: Agonist activity at human alpha2b-AR expressed in CHO cells assessed as rate of acidification after 240 mins by cytosensor microphysiometric analysis; format: cell-based; in short: as §2
T4 sequence (P18089 whole entry): T2 sequence (whole entry)

[8] = biological target: T5, Alpha-2A adrenergic receptor (Homo sapiens) (UniProt P08913); experiment: Antagonist activity at human alpha2a-AR expressed in CHO cells assessed as inhibition of (-)-noradrenaline-induced acidification rate after 240 mins by cytosensor microphysiometric analysis; format: cell-based; in short: as §2
T5 sequence (whole entry): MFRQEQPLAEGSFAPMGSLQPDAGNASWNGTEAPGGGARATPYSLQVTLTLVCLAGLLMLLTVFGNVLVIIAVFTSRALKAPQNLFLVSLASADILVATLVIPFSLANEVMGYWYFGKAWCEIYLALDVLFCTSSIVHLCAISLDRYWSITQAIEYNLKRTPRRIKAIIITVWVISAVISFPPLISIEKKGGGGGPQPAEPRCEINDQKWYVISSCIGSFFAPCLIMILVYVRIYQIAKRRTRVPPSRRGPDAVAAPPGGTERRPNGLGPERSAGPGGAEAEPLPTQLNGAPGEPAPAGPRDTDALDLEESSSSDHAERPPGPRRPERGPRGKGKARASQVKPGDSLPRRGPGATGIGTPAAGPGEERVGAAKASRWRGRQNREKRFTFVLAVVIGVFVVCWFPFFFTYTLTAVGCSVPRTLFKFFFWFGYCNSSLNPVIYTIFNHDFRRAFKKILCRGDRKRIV

[9] = biological target: T6, Alpha-2C adrenergic receptor (Homo sapiens, UniProt P18825); experiment: Agonist activity at human alpha2c-AR expressed in CHO cells assessed as rate of acidification after 240 mins by cytosensor microphysiometric analysis; format: cell-based; in short: as §2
T6 sequence (P18825 whole entry): T3 sequence (whole entry)

Chain of Nischarin (Q4G017 whole entry): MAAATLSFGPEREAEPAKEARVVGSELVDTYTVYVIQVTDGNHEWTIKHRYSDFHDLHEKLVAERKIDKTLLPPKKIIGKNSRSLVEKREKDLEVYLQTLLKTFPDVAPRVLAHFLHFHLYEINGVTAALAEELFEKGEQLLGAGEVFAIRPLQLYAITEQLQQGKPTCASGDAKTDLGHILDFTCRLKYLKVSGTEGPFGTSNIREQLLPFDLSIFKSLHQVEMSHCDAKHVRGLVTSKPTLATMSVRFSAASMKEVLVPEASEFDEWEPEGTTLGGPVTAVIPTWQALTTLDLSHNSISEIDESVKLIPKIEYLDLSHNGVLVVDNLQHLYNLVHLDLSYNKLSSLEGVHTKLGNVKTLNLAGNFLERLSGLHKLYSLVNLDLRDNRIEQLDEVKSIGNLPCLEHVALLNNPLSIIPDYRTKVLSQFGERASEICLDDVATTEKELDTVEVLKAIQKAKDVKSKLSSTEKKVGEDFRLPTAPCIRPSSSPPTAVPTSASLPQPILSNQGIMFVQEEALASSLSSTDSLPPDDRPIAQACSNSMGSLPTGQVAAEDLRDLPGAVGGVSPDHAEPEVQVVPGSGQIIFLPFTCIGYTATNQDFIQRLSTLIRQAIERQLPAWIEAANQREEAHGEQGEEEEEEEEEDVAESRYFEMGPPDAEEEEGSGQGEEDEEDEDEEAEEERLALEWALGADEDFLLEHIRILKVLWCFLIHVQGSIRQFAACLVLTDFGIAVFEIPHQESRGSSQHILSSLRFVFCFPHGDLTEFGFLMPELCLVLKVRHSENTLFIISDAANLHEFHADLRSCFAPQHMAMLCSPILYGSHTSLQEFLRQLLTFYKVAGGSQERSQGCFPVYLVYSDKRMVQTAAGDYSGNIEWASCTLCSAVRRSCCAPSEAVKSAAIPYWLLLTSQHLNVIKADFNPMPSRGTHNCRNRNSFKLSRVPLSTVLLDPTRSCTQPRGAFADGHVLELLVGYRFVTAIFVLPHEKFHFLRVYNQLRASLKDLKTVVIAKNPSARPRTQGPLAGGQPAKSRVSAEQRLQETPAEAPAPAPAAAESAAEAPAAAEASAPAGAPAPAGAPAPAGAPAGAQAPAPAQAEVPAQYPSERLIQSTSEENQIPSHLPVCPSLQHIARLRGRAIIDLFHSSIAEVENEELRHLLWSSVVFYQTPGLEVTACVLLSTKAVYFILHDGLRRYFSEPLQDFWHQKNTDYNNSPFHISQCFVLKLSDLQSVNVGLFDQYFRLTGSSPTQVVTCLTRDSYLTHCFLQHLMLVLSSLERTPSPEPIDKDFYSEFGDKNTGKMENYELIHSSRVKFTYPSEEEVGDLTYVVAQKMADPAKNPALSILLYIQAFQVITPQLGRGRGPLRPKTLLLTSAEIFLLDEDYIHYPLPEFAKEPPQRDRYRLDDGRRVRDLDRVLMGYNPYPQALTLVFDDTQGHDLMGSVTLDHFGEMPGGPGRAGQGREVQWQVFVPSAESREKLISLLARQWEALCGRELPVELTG

pKi [1]	Ki (Nischarin) [nM]	pKi [2]	Selectivity ratio (Homo sapiens)	pKi [3]	pKi [4]	Intrinsic activity [5]	Intrinsic activity [6]	EC50 [7] [nM]	pKb [8]	EC50 [9] [nM]	SMILES
8.79	24	< 6	–	–	–	–	–	–	–	–	Clc1ccccc1/C=C/C1=NCCN1
–	–	–	–	< 6	8.72	–	–	–	–	–	C(=C\c1ccccc1)/C1=NCCN1 [TRACIZOLINE]
8.08	97.7	< 6	–	–	–	–	–	–	–	–	C(=C\c1ccccc1-c1ccccc1)/C1=NCCN1

Second part, the molecule before the results:

SMILES	pKi [1]	Ki (Nischarin) [nM]	pKi [2]	Selectivity ratio (Homo sapiens)	pKi [3]	pKi [4]	Intrinsic activity [5]	Intrinsic activity [6]	EC50 [7] [nM]	pKb [8]	EC50 [9] [nM]
COc1nc(C)nc(Cl)c1NC1=NCCN1	–	–	–	40	–	–	–	–	–	–	–
Clc1ccccc1NCC1=NCCN1	7.9	7.59	7.59	–	–	–	0.45	0.85	776	7.12	224
CCCc1ccccc1NCC1=NCCN1	7.29	8.32	6.75	–	–	–	0.55	0.75	4570	6.71	115
